Experimental data from the RNAGym collection of RNA variant scans (doi:10.1126/science.aae0568).
Fewer inactive variants are shown than the library holds.

B1: tRNA (parent)
chain: GUUCCGUUGGCGUAAUGGUAACGCGUCUCCCUCCUAAGGAGAAGACUGCGGGUUCGAGUCCCGUACGGAACG

Variants of: B1
Test: yeast fitness relative to wild type (ratio to wild type); higher = fitter; tRNA-Arg(CCU), competitive growth, 37 C, YPD
Procedure, shortened: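 Variants of the tRNA-Arg(CCU) gene, chemically synthesised with a 3% per-site mutation rate at 69 sites, were placed at the native genomic locus in Saccharomyces cerevisiae. The pooled strains were competed in YPD at 37°C for 24 hours in six parallel replicates. Gene amplicons from the start population and from each end population were read by 100-nucleotide paired-end sequencing. Darwinian fitness relative to wild type came from changes in genotype frequencies; genotypes needed ≥ 100 starting reads, and estimates < 0.5 were set to 0.5.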

First: GUUCCGUGGGCGUAAUGGUAGCGCGUAUCCCUCCAAAGGAGAAGACUGCGGGUUCGAGUCCAGUCCGGAACG
Second: GUUCCGUCGGCGUAACGGUAACGCGUCUCCCUCCUAAGGAGAAGACUGCGGGUUCGAGUCCCGUGCGGAACG
The yeast fitness of the first is lower: 0.568 for the first, 0.707 for the second.

Going from GUUCCGUGGGCGUAAUGGUAACGCGUCUCCCUCCUACGGAGAAGACUGCGGGUUCGAGUCCCGUACGAAACG to GUUCCGUCGGCGUAAAGGUAACGCGUUUCCCUCCUAAGGAGAAGACUGCGGGUUGGAGUCCCGUACGGAACG, the yeast fitness rises from ≤ 0.5 to 0.691.

GUUCCGUGGGCGUAAUGGUAACGCGUCUCCCUCCUAUGGAGAAGACUGCGGGUUCGAGUCCCGUAUGGAACG and GUUCCGUGGGCGUAAUGGUAUCGCGUCUCCCUCCUAAGGAGAAGACUGCGGGUUCGAGUCCUGUACGGAACG cannot be ordered by yeast fitness: ≤ 0.5 for the first, ≤ 0.5 for the second.

First: GUUCCGUGGGCGUAAUGGUAGCGCGUCUUCCCCCUAAGGAGAAGACUGCGGGUUCGAGUCCCGUACGGAACG
Second: GUUCCGUGGGCGUACUGGUAACGCGUCUCCCUCCUAAGGAGAAGACUGCGGGUUCGAGUCCCGUACGGAACG
The yeast fitness of the first is lower: ≤ 0.5 for the first, 0.598 for the second.

GUUCCGUCGGCGUAAUGGAAACGCGUCUCCCUCCUAAGGAGAAGACUGCGGGUUCGCGUCCCGAACGGAACG and GUUCCGUGGGCGUUUUGGUCACGCGUCUCCCUCCUAAGGAGAAGACUGCGGGUUCGAGUUCCGUACGGCACG cannot be ordered by yeast fitness: ≤ 0.5 for the first, ≤ 0.5 for the second.

First: GUUCCGUCGGCGAAAUGGUAACGCGUCUCCCUCCUAAGGAGAAGACUGCGGGUUCGAGUCCCGUGCGGAACG
Second: GUUCCGUCGGCGUAACGGUAACGCGUCUCCCUCCUAAGGAGAAGACUGCGGGUUCGAGUCCCGUACGGCACG
The yeast fitness of the first is higher: 0.716 for the first, 0.709 for the second.

GUUCCGUGGGCGUAAUGGUGACGCGUCUCCCUCCUAAGGAGAAGACUGCGGGUUCGAGUGACGUACGGAACG and GUUCCGUGGGCGUAAUGGUAACGCGUCUCCCUCCUAAGGUGAAGACUGCGGAUUCGAGUCCCGUACGGUACG cannot be ordered by yeast fitness: ≤ 0.5 for the first, ≤ 0.5 for the second.

First: GUUCCGUCGGCGUAACGGUAACGCGUCUCCCUCCUAAGGAGAAGACUGCGGGUUCGAGUCCCGUACGGAACG
Second: GUUCCGUGGGCGUAAUGGUAACGCGUCUCCCUCCUACGGAGAAGACUGCGGCUUCGACUCCCGUACGGAACG
The yeast fitness of the first is higher: 0.861 for the first, ≤ 0.5 for the second.

Compared with GUUCCGUCGGCGUAAUGGUAACGCGUCUCCCUCCUAAGGAGAAGACUGCGGAUUCGAGUCCCGUACGGAACG, GUUCCGUCGGCGAAAUGGUAACGCGUCUACGUCCUAAGGAGAAGACUGCGGGUUCGAGUCCCGUACGGAACG is lower in yeast fitness: 0.765 for the first, ≤ 0.5 for the second.

GUUCCGUGGGCGUAAUGGUAUCGCGUCUCCCUCCUAAGGAGAAGACUGCGGGUUCAAGUCCCGUACGGAACG and GUUCCGUCGGCGUAAAGGUAUCGGGUCUCCCUCCUAAGGAGAAGACUCCGGGUUCGAGUCCCGUACGGAACG cannot be ordered by yeast fitness: ≤ 0.5 for the first, ≤ 0.5 for the second.

Going from GUUCCGUGGGCGUCAUCGUAACGCGUCUCCCUCCUAAGGAGAAGACUGCGGGUUCGAGUCGCGUACGGAACG to GUUCCGUCGGCGGAAUGGUAAUGCGUCUCCCUCCUAAGGAGAAGACUGCGGGUUCGAGUCCCGUACGGAACG, the yeast fitness rises from ≤ 0.5 to 0.529.

Going from GUUCCGUCGGCGUAAUGGUAACGCGUCUCCCUCCUAAGGAGAAGACUGCGAGUUCGAGUCCCGUACGGAACG to GUUCCGUGGGCGUAAUGGUUACGCGUCUCCCUCCUCAGGAGAAGACUGCGGGUUCGAGUCCCGUGCGGAACG, the yeast fitness falls from 0.817 to ≤ 0.5.

First: GUUCCGUCGGCGAAAUGGUAAAGCGUCUCCCUCCUAAGGAGUAGACUGCGGGUUCGAGUCCCGUACGGAACG
Second: GUUCCGUGGGCGUAAUGGUGACGCGUCUCCCUCCUAAGGAGAAGACGGCGGGUUCGGGUCCCGUACGGAACG
The yeast fitness of the first is lower: ≤ 0.5 for the first, 0.654 for the second.

Compared with GUUCCGUCGGCGUAAUGGUAACGCGUCGCGCUCCUAAGGCGUAGACUGCGGGUUCGAGUCCCGUACGGAACG, GUUCCGUCGGCGCAAUGGUAACGCGUCUCCCUCCUUAAGAGAAGACUGCGGGUUCGAGUCCCGUCCGGAACG is lower in yeast fitness: 0.54 for the first, ≤ 0.5 for the second.

Going from GUUCCGUCGGCGUAAUGGAAACGCGUCUCCCUCCUAAGGUGAAGACUGCGGGUUCGAGUCCCGUACGGAACG to GUUCCGUCGGCGUAAUGGUAACGCGACUCCCUCCUAAGGAGAAGACUGCGGGUUCGAGUCCCGUACGGAACG, the yeast fitness rises from 0.581 to 0.884.

First: GUUCCGUGGGCGUAGUGGUAACGUGUCUGCCUCCUAAGGAGAAGCCUGCGGGUUCGAGUACCGUACGGAACG
Second: GUUCCGUCGGCGUAAUGGUAACGCGUCUCCCGCCUAAGGAGAAGACUGGGGGUUCGAGUCCCGUACGGAACG
The yeast fitness of the first is higher: 0.551 for the first, ≤ 0.5 for the second.

GUUCCGUCGGCGUAAUGGGAACGCGUCUCCCUCCUAAGGAGAAGCCUGCGGGUUCGAGUCCCGUACGGAACG and GUUCCGUGGGCGUAAUGGUAUCGCGUGUCCCUCCUAAGGAGAAGACUGCGGGUUCGAGUCCCGUCCGGAACG cannot be ordered by yeast fitness: ≤ 0.5 for the first, ≤ 0.5 for the second.

First: GUUCCGUCGGCGAAAUGGUAACGUGUCUGCCUACUAAGGAGAAGACAGCGGGUUUGAGUCCCGUCCGGGACG
Second: GUUCCGUCGGCGUAAUGGGAAUGCGUCUCCUUCCUAAGGUGAAGACUGCGGGUUCGAGUCCCGUACAGAACG
The yeast fitness of the first is lower: ≤ 0.5 for the first, 0.53 for the second.

For GUUCCGUGGGCGUAAUGGUAACGCGUCUCCCUCCUAUGGAGAAGACUGCGGAUUCGCGUACCGUACGGAACG, the yeast fitness was ≤ 0.5.
